Experimental data reported in ChEMBL document CHEMBL1138485, “Discovery of inducible nitric oxide synthase (iNOS) inhibitor development candidate KD7332, part 1: Identification of a novel, potent, and selective series of quinolinone iNOS dimerization inhibitors that are orally active in rodent pain models” (J Med Chem, 2009).

Experiments:
Mus musculus [1] = assay: Antinociceptive activity against formalin-induced phase 2 pain in mouse paw assessed as pain behavior at 100 mg/kg, po pretreated 30 mins before formalin challenge relative to control; assay type: functional
Method in brief: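 Mice were dosed 100 mg/kg po (PEG/Tween 80/PVP + CMC vehicle) 30 min before 20 µL formalin into the left hind paw. Phase II pain-behavior duration was timed 25–45 min post-injection by a single observer. Results are mean ± SE, n = 5–6 mice, compared to vehicle by one-way ANOVA with post hoc tests.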

[2] = Half life in mouse at 10 mg/kg, po; assay type: ADME, organism-based; set-up: dose 10 mg/kg, route oral; details: in vivo
Mus musculus [3] = assay: Reduction of plasma nitrate level in LPS-challenged po dosed BALB/c mouse; assay type: functional
Method in brief: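 Male Balb/c mice were dosed by oral gavage (90% PEG/5% Tween 80/5% PVP + 90% CMC (0.5% w/v)) at t = 0 h, 30 mg/kg for single-dose lines. LPS 10 mg/kg ip in 0.9% NaCl followed immediately. At 6 h, EDTA plasma was taken for nitrate and drug levels. Nitrate reduction is relative to vehicle; ED50 came from full oral dose-response.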

Cytochrome P450 2C9 = Cytochrome P450 2C9 (Homo sapiens, UniProt P11712); assay: Inhibition of CYP2C9; assay type: ADME
Mus musculus [4] = assay: Volume of distribution in mouse at 10 mg/kg, po; assay type: ADME, organism-based; set-up: dose 10 mg/kg, route oral; details: in vivo
[5] = AUC in mouse at 10 mg/kg, po; assay type: ADME, organism-based; set-up: dose 10 mg/kg, route oral; details: plasma
Nitric oxide synthase 1 = Nitric oxide synthase 1 (Homo sapiens, UniProt P29475); assay: Inhibition of human nNOS expressed in HEK293 cells assessed as NO production by transient transfection assay; assay type: cell-based
[6] = molecular target: T1, Nitric oxide synthase, inducible (Mus musculus, UniProt P29477); assay: Inhibition of mouse iNOS expressed in HEK293 cells assessed as NO production in by transient transfection assay; assay type: cell-based
T1 sequence (P29477 whole entry): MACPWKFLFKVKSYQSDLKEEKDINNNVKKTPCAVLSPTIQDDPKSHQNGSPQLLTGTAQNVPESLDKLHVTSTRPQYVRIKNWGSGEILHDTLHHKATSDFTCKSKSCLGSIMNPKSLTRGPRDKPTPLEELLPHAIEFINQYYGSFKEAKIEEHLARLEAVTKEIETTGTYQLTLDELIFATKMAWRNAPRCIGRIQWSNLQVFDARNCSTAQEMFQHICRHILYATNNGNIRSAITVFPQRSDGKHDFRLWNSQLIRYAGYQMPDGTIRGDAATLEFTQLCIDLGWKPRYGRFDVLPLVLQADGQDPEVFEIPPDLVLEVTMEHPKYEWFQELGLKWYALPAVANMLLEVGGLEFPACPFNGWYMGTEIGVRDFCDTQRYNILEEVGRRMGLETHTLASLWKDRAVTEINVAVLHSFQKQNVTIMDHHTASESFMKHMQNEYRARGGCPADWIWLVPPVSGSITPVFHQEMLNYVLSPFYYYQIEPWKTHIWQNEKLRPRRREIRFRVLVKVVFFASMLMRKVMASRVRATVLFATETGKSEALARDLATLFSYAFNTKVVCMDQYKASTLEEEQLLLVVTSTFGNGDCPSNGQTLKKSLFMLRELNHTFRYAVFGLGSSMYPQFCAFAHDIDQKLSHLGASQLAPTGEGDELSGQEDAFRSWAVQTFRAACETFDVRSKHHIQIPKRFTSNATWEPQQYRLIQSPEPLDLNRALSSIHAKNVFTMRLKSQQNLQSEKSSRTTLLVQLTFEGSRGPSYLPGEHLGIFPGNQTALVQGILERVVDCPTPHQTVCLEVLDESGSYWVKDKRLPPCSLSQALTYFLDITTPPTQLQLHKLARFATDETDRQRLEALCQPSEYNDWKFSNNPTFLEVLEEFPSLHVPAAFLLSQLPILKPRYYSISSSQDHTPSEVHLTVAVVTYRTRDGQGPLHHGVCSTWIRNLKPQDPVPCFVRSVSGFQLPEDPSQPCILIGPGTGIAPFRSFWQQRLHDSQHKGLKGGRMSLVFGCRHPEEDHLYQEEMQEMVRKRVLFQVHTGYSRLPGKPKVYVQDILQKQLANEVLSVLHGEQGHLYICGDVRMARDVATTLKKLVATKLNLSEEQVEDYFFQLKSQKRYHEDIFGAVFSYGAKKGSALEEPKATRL
Method in brief: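 HEK293 cells grown to ~70% confluence in DMEM/10% FBS with pen/strep. Cells transiently transfected with 10 µg human or murine iNOS plasmid (Fugene 6), 4 h at 37 °C, 10% CO2. Trypsinized, plated at 5 × 10⁵ cells/mL and dosed at once; 1400W 100 µM final as positive control. After 18 h, NO read as DAN fluorescence (10 µg/mL, 20 min RT, then NaOH). EC50 from 3 runs, 10-point curves, n = 8/point.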

CYP2D6 = CYP2D6 (Homo sapiens, UniProt P10635); assay: Inhibition of CYP2D6 at 100 uM; assay type: ADME
[7] = Cmax in mouse at 10 mg/kg, po; assay type: ADME, organism-based; set-up: dose 10 mg/kg, route oral; details: in vivo
[8] = Plasma clearance in mouse at 10 mg/kg, po; assay type: ADME, organism-based; set-up: dose 10 mg/kg, route oral
CYP1A2 = molecular target: T2, CYP1A2 (Homo sapiens, UniProt P05177); assay: Inhibition of CYP1A2 at 100 uM; assay type: ADME
T2 sequence (P05177 whole entry): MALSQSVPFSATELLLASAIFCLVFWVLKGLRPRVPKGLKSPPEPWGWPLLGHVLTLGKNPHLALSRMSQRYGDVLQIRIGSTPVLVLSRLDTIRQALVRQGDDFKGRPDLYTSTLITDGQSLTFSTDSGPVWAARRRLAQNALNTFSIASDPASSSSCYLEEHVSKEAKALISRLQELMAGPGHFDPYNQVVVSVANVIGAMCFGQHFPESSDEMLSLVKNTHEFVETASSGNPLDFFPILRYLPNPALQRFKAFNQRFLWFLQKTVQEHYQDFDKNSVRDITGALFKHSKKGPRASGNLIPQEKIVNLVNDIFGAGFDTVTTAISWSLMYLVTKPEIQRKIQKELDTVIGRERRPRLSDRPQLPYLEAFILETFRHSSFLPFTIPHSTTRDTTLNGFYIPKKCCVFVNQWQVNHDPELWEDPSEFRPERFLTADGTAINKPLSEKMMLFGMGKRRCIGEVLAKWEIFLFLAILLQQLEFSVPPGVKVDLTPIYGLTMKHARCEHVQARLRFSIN

[9] = Tmax in mouse at 10 mg/kg, po; assay type: ADME, organism-based; set-up: dose 10 mg/kg, route oral; details: in vivo

Chain of CYP2D6 (P10635 whole entry): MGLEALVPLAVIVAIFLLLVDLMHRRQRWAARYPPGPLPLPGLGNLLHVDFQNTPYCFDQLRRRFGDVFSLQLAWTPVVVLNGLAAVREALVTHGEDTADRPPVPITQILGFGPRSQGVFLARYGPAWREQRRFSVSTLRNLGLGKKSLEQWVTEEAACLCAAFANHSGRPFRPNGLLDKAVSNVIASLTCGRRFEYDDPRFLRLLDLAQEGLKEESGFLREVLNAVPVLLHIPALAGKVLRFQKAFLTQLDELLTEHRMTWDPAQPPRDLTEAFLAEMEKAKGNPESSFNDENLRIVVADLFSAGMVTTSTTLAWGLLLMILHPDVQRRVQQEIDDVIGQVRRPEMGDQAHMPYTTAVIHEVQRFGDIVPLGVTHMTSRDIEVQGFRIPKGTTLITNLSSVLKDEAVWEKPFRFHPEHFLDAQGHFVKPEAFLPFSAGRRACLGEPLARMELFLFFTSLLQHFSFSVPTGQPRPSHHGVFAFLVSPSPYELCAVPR
Chain of Cytochrome P450 2C9 (P11712 whole entry): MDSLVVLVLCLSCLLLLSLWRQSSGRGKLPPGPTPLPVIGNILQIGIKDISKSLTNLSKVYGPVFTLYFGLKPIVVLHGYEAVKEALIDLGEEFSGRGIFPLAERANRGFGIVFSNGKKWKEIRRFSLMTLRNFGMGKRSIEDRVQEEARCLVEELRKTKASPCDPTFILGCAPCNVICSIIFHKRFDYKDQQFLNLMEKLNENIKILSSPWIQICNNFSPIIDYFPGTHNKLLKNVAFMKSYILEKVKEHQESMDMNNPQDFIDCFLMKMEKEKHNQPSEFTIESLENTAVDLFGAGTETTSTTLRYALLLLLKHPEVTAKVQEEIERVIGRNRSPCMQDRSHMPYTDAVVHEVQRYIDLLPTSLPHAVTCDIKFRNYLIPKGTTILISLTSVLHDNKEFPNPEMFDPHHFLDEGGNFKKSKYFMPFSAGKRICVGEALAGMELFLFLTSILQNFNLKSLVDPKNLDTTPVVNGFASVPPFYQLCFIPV
Chain of Nitric oxide synthase 1 (P29475 whole entry): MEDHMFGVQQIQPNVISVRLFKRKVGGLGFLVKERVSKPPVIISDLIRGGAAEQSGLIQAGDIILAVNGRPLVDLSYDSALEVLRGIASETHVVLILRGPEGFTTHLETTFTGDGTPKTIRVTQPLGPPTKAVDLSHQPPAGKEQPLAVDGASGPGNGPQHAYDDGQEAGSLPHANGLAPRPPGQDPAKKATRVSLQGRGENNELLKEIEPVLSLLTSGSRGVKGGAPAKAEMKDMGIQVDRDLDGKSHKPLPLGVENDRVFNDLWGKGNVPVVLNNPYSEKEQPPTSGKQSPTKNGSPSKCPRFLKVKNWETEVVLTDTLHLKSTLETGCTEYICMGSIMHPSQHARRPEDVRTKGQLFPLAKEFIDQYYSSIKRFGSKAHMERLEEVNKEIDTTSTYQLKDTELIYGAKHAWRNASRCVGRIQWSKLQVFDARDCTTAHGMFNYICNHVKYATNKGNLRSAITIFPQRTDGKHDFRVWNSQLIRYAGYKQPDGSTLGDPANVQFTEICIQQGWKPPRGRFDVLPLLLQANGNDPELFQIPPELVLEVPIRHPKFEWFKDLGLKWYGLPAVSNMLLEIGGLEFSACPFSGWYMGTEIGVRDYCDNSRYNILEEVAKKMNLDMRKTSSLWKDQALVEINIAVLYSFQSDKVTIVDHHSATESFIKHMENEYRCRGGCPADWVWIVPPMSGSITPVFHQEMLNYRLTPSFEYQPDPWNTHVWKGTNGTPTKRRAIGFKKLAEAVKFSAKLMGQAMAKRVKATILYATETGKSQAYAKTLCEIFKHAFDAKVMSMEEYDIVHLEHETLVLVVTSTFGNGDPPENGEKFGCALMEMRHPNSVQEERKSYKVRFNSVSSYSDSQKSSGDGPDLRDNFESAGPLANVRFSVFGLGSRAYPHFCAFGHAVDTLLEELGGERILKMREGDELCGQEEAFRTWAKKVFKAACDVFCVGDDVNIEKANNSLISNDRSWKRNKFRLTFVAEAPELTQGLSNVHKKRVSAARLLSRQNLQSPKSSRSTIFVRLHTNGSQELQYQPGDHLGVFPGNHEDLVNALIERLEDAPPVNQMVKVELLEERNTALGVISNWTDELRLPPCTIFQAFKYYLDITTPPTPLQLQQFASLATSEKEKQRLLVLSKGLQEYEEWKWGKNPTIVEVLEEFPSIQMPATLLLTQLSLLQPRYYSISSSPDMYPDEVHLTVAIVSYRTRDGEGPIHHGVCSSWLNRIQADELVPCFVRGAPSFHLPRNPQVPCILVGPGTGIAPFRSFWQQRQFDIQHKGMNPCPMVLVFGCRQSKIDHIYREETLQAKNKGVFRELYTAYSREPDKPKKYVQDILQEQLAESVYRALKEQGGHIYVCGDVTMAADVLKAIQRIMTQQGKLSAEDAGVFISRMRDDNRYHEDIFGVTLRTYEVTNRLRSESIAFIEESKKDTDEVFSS

inhibition at 100 µM (CYP2D6) [%] | inhibition at 100 µM (CYP1A2) [%] | Structure (SMILES) | Activity (Mus musculus [1]) [%] | half-life [2] [min] | ED50 (Mus musculus [3]) [mg/kg] | EC50 (Cytochrome P450 2C9) [µM] | Vdss (Mus musculus [4]) [L/kg] | AUC [5] [ng·h/mL] | EC50 (Nitric oxide synthase 1) [nM] | EC50 [6] [nM] | Cmax [7] [nM] | CL/F [8] [mL/min/kg] | Tmax [9] [min]
< 50 | < 50 | Cc1ncsc1C(=O)N(Cc1cc(=O)[nH]c2c(F)cccc12)c1cccc(Cl)c1 | 40 | 54 | 10 | 33 | 1.6 | 450 | 2300 | 120 | 1400 | > 100 | 30
< 50 | < 50 | CC(C)C(=O)N(Cc1cc(=O)[nH]c2c(F)cccc12)c1cccc(Cl)c1 |  |  |  |  |  |  | 2900 | 2700 |  |  | 

Further lines, the molecule ahead of its results:

Structure (SMILES) | inhibition at 100 µM (CYP2D6) [%] | inhibition at 100 µM (CYP1A2) [%] | Activity (Mus musculus [1]) [%] | half-life [2] [min] | ED50 (Mus musculus [3]) [mg/kg] | EC50 (Cytochrome P450 2C9) [µM] | Vdss (Mus musculus [4]) [L/kg] | AUC [5] [ng·h/mL] | EC50 (Nitric oxide synthase 1) [nM] | EC50 [6] [nM] | Cmax [7] [nM] | CL/F [8] [mL/min/kg] | Tmax [9] [min]
Cc1ncsc1C(=O)N(Cc1c[n+]([O-])cc2c(F)c(F)ccc12)c1cccc(Cl)c1 | < 50 | < 50 |  |  |  | 55 |  |  | 3200 | 74 |  |  | 
CC1=C(C(=O)N(Cc2cc(=O)[nH]c3c(F)c(F)ccc23)c2cccc(Cl)c2)CNCC1 | < 50 | < 50 |  |  | 16 |  |  |  | 290 | 57 |  |  | 
Cn1cncc1C(=O)N(Cc1cc(=O)[nH]c2c(F)c(F)ccc12)c1cccc(Cl)c1 |  |  | 65 | 66 | 5 | 25 | 1.1 | 520 | 70 | 14 | 2200 | > 100 | 15
Cc1ncsc1C(=O)N(Cc1cc(=O)[nH]c2c(F)c(F)ccc12)c1cccc(Cl)c1 | < 50 |  |  |  | 13 | 22 |  |  | 120 | 32 |  |  | 
